Four compounds from ChEMBL document CHEMBL4732158, “Bicyclic Ligand-Biased Agonists of S1P: Exploring Side Chain Modifications to Modulate the PK, PD, and Safety Profiles” (J Med Chem, 2021) can be followed below.

Each structure is given as a SMILES string. The source made the active and inactive calls. The rule behind the calls is not given here.

One may read the bioavailability as the share of a dose that reaches the circulation, judged against a reference dose that is usually intravenous. One may read the clearance as the rate of elimination divided by the concentration. By ED50 is commonly meant the dose that gives a 50% effect, or the effect in half of the subjects.

Data set [1] is described as follows: AUC ratio in orally dosed cynomolgus monkey blood assessed as phosphate metabolite to parent compound. The format is ADME, organism-based, Macaca fascicularis. To be noted: in vivo, po. The essentials: (§1)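 Phosphate-to-parent ratio computed as blood AUC ratio after oral dosing in rats, dogs and monkeys.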
Data set [2] in a line: AUC ratio in orally dosed human blood assessed as phosphate metabolite to parent compound. The class given is ADME, organism-based. The conditions noted are these: po.
Data set [3] can be described thus: AUC ratio in orally dosed Sprague-Dawley rat blood assessed as phosphate metabolite to parent compound. The class given is ADME, organism-based. The conditions noted are these: in vivo, po. The gist of the method: as §1
Data set [4] is described as follows: AUC ratio in orally dosed Beagle dog blood assessed as phosphate metabolite to parent compound. The format is ADME, organism-based, Canis lupus familiaris. The conditions noted are these: in vivo, po. The gist of the method: as §1
Data set [5] in a line: Reduction in circulating lymphocytes count in Lewis rat at 5 mg/kg, po measured at 24 hrs by hematology analyzer based analysis. The arrangement: scale not given: the % may be the effect or the level left. The conditions noted are these: in vivo. The format is ADME, organism-based. The gist of the method: (§2)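 Lewis rats (n = 2−4) dosed orally; whole-blood lymphocyte counts taken 4 h and 24 h after dosing and reduction expressed versus vehicle-treated rats. Significance by ANOVA with Dunnett's test (p < 0.05 vs vehicle). Blood levels of parent and phosphate metabolite measured at the same time points in this PK/PD screen.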

A short description of data set [6]: Drug concentration in Lewis rat blood assessed as concentration of parent compound at 5 mg/kg, po measured at 24 hrs by LC-MS/MS analysis. The format is ADME, organism-based. To be noted: Lewis, blood, read-out: Ct. The gist of the method:
(§3)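 Lewis rats (n = 2−4) dosed orally at 0.5, 1, 2 or 5 mg/kg; blood parent and phosphate metabolite concentrations and lymphocyte counts taken 4 and 24 h post-dose; phosphate-to-parent ratio from 24 h levels; significance versus vehicle by ANOVA with Dunnett's test.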

Data set [7] can be described thus: Ratio of drug metabolism in Lewis rat blood assessed as phosphate ester metabolite to parent drug at 5 mg/kg, po measured at 24 hrs by LC-MS/MS analysis. The class given is ADME, organism-based. The conditions noted are these: in vivo. The gist of the method: as §3
The subject of data set [8] is Rattus norvegicus. In words: Reduction in circulating lymphocytes count in Lewis rat at 5 mg/kg, po measured at 4 hrs by hematology analyzer based analysis. The format is functional. The arrangement: scale not given: the % may be the effect or the level left. The essentials: as §2
Data set [9] in a line: Pulmonary toxicity in Lewis rat assessed as fold elevation of BAL protein content at 5 mg/kg, po by chemistry analyzer based analysis relative to control. The format is organism-based. To be noted: in vivo. The essentials: (§4)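 Lewis rats dosed orally; bronchoalveolar lavage protein measured at study end, expressed as fold over vehicle control.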
The nature of data set [10]: Drug concentration in Lewis rat blood assessed as concentration of parent compound at 5 mg/kg, po measured at 4 hrs by LC-MS/MS analysis. The class given is ADME, organism-based. The conditions noted are these: read-out: Ct. The gist of the method: as §3
Data set [11] in a line: Reduction in circulating lymphocytes count in Lewis rat at 0.3 mg/kg, po measured at 24 hrs by hematology analyzer based analysis. The class given is ADME, organism-based. Also on record: scale not given: the % may be the effect or the level left. The conditions noted are these: in vivo.
In data set [12] the test system is Rattus norvegicus. In words: Reduction in circulating lymphocytes count in Lewis rat at 0.3 mg/kg, po measured at 4 hrs by hematology analyzer based analysis. The class given is functional. Also on record: scale not given: the % may be the effect or the level left.
Data set [13] is described as follows: Drug concentration in Lewis rat blood assessed as concentration of parent compound at 2 mg/kg, po measured at 24 hrs by LC-MS/MS analysis. The conditions noted are these: in vivo, read-out: Ct. The format is ADME, organism-based. The essentials: as §3
A short description of data set [14]: Oral bioavailability in Sprague- Dawley rat at 1 mg/kg. The class given is ADME, organism-based. The conditions noted are these: in vivo.
Data set [15] in a line: Drug concentration in Lewis rat blood assessed as concentration of parent compound at 2 mg/kg, po measured at 4 hrs by LC-MS/MS analysis. The format is ADME, organism-based. To be noted: Lewis, blood, read-out: Ct. The essentials:
as §3

Data set [16] can be described thus: Cardiotoxicity in human iPSC derived cardiomyocytes assessed as change in heart rate at 10 nM measured over 2 hrs by multi-electrode array relative to control. The format is toxicity, cell-based. The conditions noted are these: stem cell-derived cardiomyocyte, 0.01 µM. The essentials: (§5)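 Phosphate metabolite of each compound prepared and tested on cultured human induced pluripotent stem cell-derived cardiomyocytes at 1 and 10 nM; beat rate change averaged over three or more replicates per concentration unless noted (some n = 2).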

Data set [17] can be described thus: Pulmonary toxicity in Lewis rat assessed as fold elevation of BAL protein content at 2 mg/kg, po by chemistry analyzer based analysis relative to control. The conditions noted are these: in vivo. The format is organism-based. The essentials: as §4
A short description of data set [18]: Reduction in circulating lymphocytes count in Lewis rat at 2 mg/kg, po measured at 24 hrs by hematology analyzer based analysis. The format is Functional, organism-based. Also on record: scale not given: the % may be the effect or the level left. To be noted: in vivo. The gist of the method:
as §2

The nature of data set [19]: Volume of distribution at steady state in Sprague- Dawley rat at 1 mg/kg, po or 1 mg/kg, iv. The class given is ADME, organism-based. The conditions noted are these: in vivo, read-out: Vdss. The essentials: (§6)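 Single IV and oral dosing in male animals, n = 3. Rats were Sprague-Dawley. Vehicle: 18.4% hydroxypropyl-β-cyclodextrin in 13.8 mM citric acid. Blood concentrations followed over time; terminal T1/2 and steady-state volume of distribution taken from the IV dose.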

Data set [20] is described as follows: Oral bioavailability in cynomolgus monkey at 1 mg/kg. The class given is ADME, organism-based, Macaca fascicularis. To be noted: in vivo.
Data set [21] can be described thus: Clearance in Sprague- Dawley rat at 1 mg/kg, iv. The format is ADME, organism-based. The conditions noted are these: in vivo.
For data set [22], the system named is Rattus norvegicus. Description: Antiinflammatory activity in complete freund's adjuvant-induced Lewis rat model of arthritis assessed as effective dose administered via oral gavage once daily by plethysmometric method. The format is functional.
Data set [23] in a line: Terminal half life in cynomolgus monkey at 1 mg/kg, po or 1 mg/kg, iv. The class given is ADME, organism-based, Macaca fascicularis. The conditions noted are these: in vivo, read-out: beta t1/2 (converted). The essentials:
as §6

Data set [24] in a line: Terminal half life in Sprague- Dawley rat at 1 mg/kg, po or 1 mg/kg, iv. The conditions noted are these: in vivo, read-out: beta t1/2 (converted). The class given is ADME, organism-based. The gist of the method: as §6
Data set [25] can be described thus: Ratio of drug metabolism in Lewis rat blood assessed as phosphate ester metabolite to parent drug at 2 mg/kg, po measured at 24 hrs by LC-MS/MS analysis. The format is ADME, organism-based. To be noted: in vivo. The gist of the method: as §3
For data set [26], the system named is Rattus norvegicus. In words: Antiinflammatory activity in complete freund's adjuvant-induced Lewis rat model of arthritis assessed as increase in paw volume at 2.5 mg/kg, po administered via gavage once daily by plethysmometric method. The format is functional, organism-based.
Data set [27] has as its system Rattus norvegicus. In words: Reduction in circulating lymphocytes count in Lewis rat at 2 mg/kg, po measured at 4 hrs by hematology analyzer based analysis. The arrangement: scale not given: the % may be the effect or the level left. The class given is functional. The gist of the method:
as §2

Data set [28] has as its system Rattus norvegicus. In words: Antiinflammatory activity in complete freund's adjuvant-induced Lewis rat model of arthritis assessed as reduction in paw edema at 0.5 mg/kg, po administered via gavage once daily and measured at day 18 to 22 by plethysmometric method. The format is functional, organism-based. To be noted: time 18-22 day.
Data set [29] can be described thus: Half life in Lewis rat at 2 mg/kg, po measured at 4 to 72 hrs. The format is ADME, organism-based. The conditions noted are these: Lewis, in vivo, time 4-72 hrs. The essentials: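 Half-life estimated from oral-dosing blood PK profiles in Lewis rats sampled at four time points: 4, 24, 48 and 72 h.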
A short description of data set [30]: Clearance in cynomolgus monkey at 1 mg/kg, iv. The class given is ADME, organism-based, Macaca fascicularis. The conditions noted are these: in vivo.
For data set [31], the system named is Rattus norvegicus. In words: Antiinflammatory activity in complete freund's adjuvant-induced Lewis rat model of arthritis assessed as reduction in paw swelling at 0.5 mg/kg, po administered via gavage once daily and measured at day 18 to 22 by plethysmometric method relative to control. The class given is functional. Also on record: scale not given: the % may be the effect or the level left. The conditions noted are these: time 18-22 day.

The test system of data set [32] is Rattus norvegicus. In words: Antiinflammatory activity in complete freund's adjuvant-induced Lewis rat model of arthritis assessed as reduction in paw edema administered via oral gavage once daily by plethysmometric method. The format is functional, organism-based.
Data set [33] can be described thus: Volume of distribution at steady state in cynomolgus monkey at 1 mg/kg, po or 1 mg/kg, iv. The format is ADME, organism-based, Macaca fascicularis. The conditions noted are these: in vivo, read-out: Vdss. The essentials: as §6
A short description of data set [34]: Cardiotoxicity in human iPSC derived cardiomyocytes assessed as change in heart rate at 1 nM measured over 2 hrs by multi-electrode array relative to control. The format is toxicity, cell-based. The conditions noted are these: stem cell-derived cardiomyocyte, 0.001 µM. The essentials:
as §5

As to `CCCCCCCCc1ccc(CCC(N)(CO)CO)cc1` [FINGOLIMOD], the “Ratio AUC” value in data set [1] is 5.9; in data set [2], 0.42; in data set [3], 5.6; in [4], 3.7.

With `CCCC[S+]([O-])C[C@@H]1CCc2cc([C@H]3CC[C@](N)(CO)C3)ccc2C1` (stereo partly specified), the Activity was determined as 75% in data set [5] and 0% in data set [8]. Also, the concentration at 24 h in data set [6] was found to be 10 nM. Besides, the Ratio in [7] came to 2.3. Moreover, the “fold change (FC)” value in [9] was 1.5. In addition, the concentration at 4 h in data set [10] was determined as 109 nM.

Turning to `C/C=C\CCC[C@@H]1CCc2cc([C@H]3CC[C@](N)(CO)C3)ccc2C1`, the Activity in data set [11] was found to be 22%; in data set [12] it was 0%.

`CCOCCCC1CCc2cc([C@H]3CC[C@](N)(CO)C3)ccc2C1` (single isomer, unassigned): in data set [13], the concentration stood at 110 nM. In addition, the bioavailability in data set [14] amounted to 45%; in [20], 76%. Besides, the “Ratio AUC” value in [1] is listed as 0.73; in data set [3] it was 0.9. In data set [15], the concentration at 4 h is 172 nM. Further, the Activity in data set [16] is -29%; in data set [18] it was 83%; in data set [27], 78%; in data set [31], 75%; in [32] it was “Dose-dependent effect”; in data set [34], -14%. Further, in [17], the “fold change (FC)” value was found to be 1.2. Moreover, the Vd was determined as 12 L/kg in data set [19] and 8.4 L/kg in [33]. Moreover, the figures for the clearance in data set [21] and in [30] were 6 mL/min/kg and 7.4 mL/min/kg, respectively. Also, in data set [22], the 50% effective dose (ED50) stood at 0.3 mg/kg. Further, the half-life in data set [23] was 21 h; in data set [24], 29 h; in [29], 26 h. Besides, the Ratio in data set [25] stood at 1.8. Besides, the outcome in data set [26] and in [28] was inactive.
